Data published in publication PMC8829947 (ACS Omega, 2022).
Converted amounts (≈) assume the structure as drawn. Where two headings read alike, the source gives them in different places.

Key:
IMP-7 = assay: In vitro enzyme inhibition assay, purified recombinant IMP-7; format: biochemical; conditions: read-out: IC50 IMP-7 - Zn; Zn2+-depleted (Chelex-100-treated) buffer
In short: (§1)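 Purified recombinant enzyme at 4 nM was preincubated 5–10 min at RT with varying inhibitor concentrations. Buffer was 50 mM HEPES pH 7.5, 0.2% DMSO, 1% PEG 4000, with either 10 μM ZnSO4 or no zinc (Chelex-100-treated, 2 h, filtered). Reactions were started with nitrocefin (30 μM final, A490) or meropenem (50 μM final, A300) and followed 60 s. IC50 came from the linear portion of progress curves. Duplicates.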

[1] = Zn2+ affinity by competition with colorimetric PAR assay; format: binding; conditions: read-out: Kd,Zn2; PAR 100 μM, ZnSO4 10 μM, pH 7.5, 3 h at 25 °C
In short: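 The test compound was titrated into Chelex-100-treated 20 mM HEPES, 100 mM NaCl, pH 7.5, containing PAR 100 μM and ZnSO4 10 μM, then incubated 3 h at 25 °C. Zn2+ displacement from PAR was read as the fall in absorbance at 492 nm. Kd was estimated from the known PAR stability constant at pH 7.4.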

VIM-2 = VIM-2 (Escherichia coli, UniProt Q5U7L7); assay: In vitro enzyme inhibition assay, purified recombinant VIM-2; format: biochemical
In short: as §1

[2] = test system: K. pneumoniae ATCC 33495::pGDP2 (NDM-1); assay: Meropenem rescue and MIC, antimicrobial susceptibility test; format: cell-based, Klebsiella pneumoniae; conditions: for MIC: Klebsiella pneumoniae
[3] = test system: E. coli expressing blaNDM-1; assay: Meropenem rescue concentration, antimicrobial susceptibility test; format: cell-based, Escherichia coli; conditions: rescue concentration at meropenem 2 μg/mL, MHB
In short: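 Checkerboard broth microdilution in Mueller–Hinton broth against E. coli carrying the plasmid-borne MBL gene. Meropenem used five 2-fold dilutions and the test compound six 2-fold dilutions, within 0.5–64 μg/mL; the test compound was dissolved in water or 50% methanol. Inoculum was adjusted to OD625 0.08–0.10, then diluted 200-fold. Incubation was 20 h static at 37 °C, read at OD600. RC is the compound concentration restoring susceptibility at meropenem 2 μg/mL. ≥2 replicates.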

NDM-1 = NDM-1 (Klebsiella pneumoniae, UniProt C7C422); assay: In vitro enzyme inhibition assay, purified recombinant NDM-1; format: biochemical
NDM-1, sequence (C7C422 29-270, looked up, species assumed): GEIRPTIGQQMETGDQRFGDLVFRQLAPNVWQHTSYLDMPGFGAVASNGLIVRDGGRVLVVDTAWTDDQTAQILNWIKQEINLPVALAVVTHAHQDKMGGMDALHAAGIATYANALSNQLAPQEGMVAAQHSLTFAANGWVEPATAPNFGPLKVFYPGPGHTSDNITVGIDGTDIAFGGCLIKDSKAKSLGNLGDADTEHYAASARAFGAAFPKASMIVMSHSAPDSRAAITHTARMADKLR
In short: as §1

E. coli = assay: MIC of single agent, antimicrobial susceptibility test; format: cell-based; conditions: Escherichia coli
E. coli BW25113 (WT) = assay: Cell penetration / intracellular accumulation assay; format: cell-based, Escherichia coli; conditions: 50 μM, wild-type E. coli
In short: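 E. coli BW25113 (wild type) cells were incubated with the test compound at 50 μM (reference chelator at 50 or 100 μM) for 10 min at 37 °C. Cells were spun through ice-cold silicone oil (12,000g, 2 min), resuspended in water and lysed by three freeze–thaw cycles. The debris pellet was extracted with MeOH. Pooled extracts were quantified by UPLC–Q-TOF targeted MS/MS against a calibration curve. Biological and technical triplicates.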

[4] = test system: A. baumannii ATCC 17978::pROTO2 (NDM-1); assay: Meropenem rescue and MIC, antimicrobial susceptibility test; format: cell-based, Acinetobacter baumannii; conditions: rescue concentration at meropenem 2 μg/mL
[5] = IC50 NDM-1 + Zn, Zn2+-supplemented (10 μM) buffer
[6] = IC50 NDM-1 - Zn, Zn2+-depleted (Chelex-100-treated) buffer

Row | SMILES | IC50 (IMP-7) | Kd [1] | IC50 (VIM-2) | MIC ([2]; ATCC33495, read-out: MIC of compound (Table 3 footnote c)) | RC in MHB, NDM-1 [3] | IC50 (NDM-1; [5]) | IC50 (NDM-1; [6]) | MIC (E. coli; read-out: MIC (antimicrobial activity)) | intracellular accumulation (E. coli BW25113 (WT); 10 min 37 °C) | MIC ([2]; ATCC33495, read-out: Meropenem MIC (Table 3 footnote b)) | MIC (E. coli; read-out: MIC of meropenem against resistant E. coli) | intracellular accumulation increase relative to AMA (E. coli BW25113 (WT)) | RC in MHB, K. pneumoniae ATCC 33495::pGDP2 (NDM-1) ([2]; rescue concentration at meropenem 2 μg/mL, MHB) | RC in MHB, A. baumannii ATCC 17978::pROTO2 (NDM-1) [4]
1 | CC(C)(S)C(NC[C@H](NC[C@H](N)C(=O)O)C(=O)O)C(=O)O (stereo in doubt) [Compound 15, (S)-2-(((S)-2-(((S)-2-Amino-2-carboxyethyl)amino)-2-carboxyethyl)amino)-3-mercapto-3-methylbutanoic Acid] | > 500 µM | 0.0023 ± 0.0004 µM | 361 ± 29 µM | 16 to 32 µg/mL | 32 µg/mL | 56.1 ± 2.5 µM | 98.6 ± 4 µM | 64 µg/mL |  |  |  |  |  | 
2 | C[C@@H](O)[C@H]1C(=O)N2C(C(=O)O)=C(S[C@@H]3CN[C@H](C(=O)N(C)C)C3)[C@H](C)[C@H]12 [meropenem, reference compound] |  |  |  |  |  |  |  |  | 43.9 nmol/10^12 CFU | 16 to 32 µg/mL (≈ 41.7 to 83.4 µM) | 64 µg/mL |  |  | 
3 | N[C@@H](CN[C@@H](CN[C@@H](CC(=O)O)C(=O)O)C(=O)O)CSc1ccc(O)cc1 [Compound 6, ((S)-2-(((S)-2-Amino-3-((4-hydroxyphenyl)thio)propyl)amino)-2-carboxyethyl)-L-aspartic Acid] | > 500 µM | 0.0078 ± 0.0034 µM | 183 ± 10 µM |  | 8 µg/mL | 54 ± 4.1 µM | > 500 µM |  |  |  |  | 4.5 fold | 16 μg/mL | 8 μg/mL
